Experimental data reported in ChEMBL document CHEMBL2346534, “Design, synthesis and in vitro anti-proliferative activity of 4,6-quinazolinediamines as potent EGFR-TK inhibitors” (Eur J Med Chem, 2013).

Columns and labels:
Type in all cases: functional
OVCAR-8 = experiment: Cytotoxicity against human OVCAR8 cells assessed as cell growth at 10^-5 M after 48 hrs by SRB assay; conditions: OVCAR-8, 48 h, read-out: Activity
How it was run: (§1)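 NCI 60-panel single-dose primary screen at 10^-5 M. Cells are grown in RPMI 1640 with 5% FBS and 2 mM L-glutamine and preincubated 24 h at 37 °C. Drug exposure is 48 h. Cells are TCA-fixed, stained with SRB and absorbance is read at 515 nm. Results are reported as percent growth of treated cells versus untreated controls, corrected using time-zero plates.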

PC-3 = experiment: Cytotoxicity against human PC3 cells assessed as cell growth at 10^-5 M after 48 hrs by SRB assay; conditions: PC-3, 48 h, read-out: Activity; how it was run: as §1
ACHN = experiment: Cytotoxicity against human ACHN cells assessed as cell growth at 10^-5 M after 48 hrs by SRB assay; conditions: read-out: Activity
How it was run: (§2)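 NCI 60 single-dose screen at 10^-5 M. Cells in RPMI 1640 with 5% FBS and 2 mM L-glutamine, preincubated 24 h at 37 °C/5% CO2. Drug from DMSO stock, then 48 h exposure. TCA fixation, SRB staining, absorbance at 515 nm. Result given as percent growth of treated cells relative to untreated control.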

OVCAR-4 = experiment: Cytotoxicity against human OVCAR4 cells assessed as cell growth at 10^-5 M after 48 hrs by SRB assay; conditions: OVCAR-4, 48 h, read-out: Activity; how it was run: as §1
A549 = experiment: Cytotoxicity against human A549 cells assessed as cell growth at 10^-5 M after 48 hrs by SRB assay; conditions: A549, 48 h, read-out: Activity; how it was run: as §2
NCI-H522 = experiment: Cytotoxicity against human NCI-H522 cells assessed as cell growth at 10^-5 M after 48 hrs by SRB assay; conditions: NCI-H522, 48 h, read-out: Activity; how it was run: as §1
SK-MEL-2 = experiment: Cytotoxicity against human SK-MEL-2 cells assessed as cell growth at 10^-5 M after 48 hrs by SRB assay; conditions: SK-MEL-2, 48 h, read-out: Activity; how it was run: as §1
HOP-92 = experiment: Cytotoxicity against human HOP92 cells assessed as cell growth at 10^-5 M after 48 hrs by SRB assay; conditions: HOP-92, 48 h, read-out: Activity; how it was run: as §2
HL-60(TB) = experiment: Cytotoxicity against human HL-60(TB) cells assessed as cell growth at 10^-5 M after 48 hrs by SRB assay; conditions: HL-60, 48 h, read-out: Activity
How it was run: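 NCI 60-panel single-dose screen. Cells were grown in RPMI 1640 with 5% FBS and 2 mM L-glutamine, preincubated 24 h, then exposed to compound at 10^-5 M (from DMSO stock) for 48 h at 37 °C, 5% CO2. Settled suspension cells were TCA-fixed and SRB-stained, with absorbance read at 515 nm. The value is percent growth of treated versus untreated control cells.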

BT-549 = experiment: Cytotoxicity against human BT549 cells assessed as cell growth at 10^-5 M after 48 hrs by SRB assay; conditions: BT-549, 48 h, read-out: Activity; how it was run: as §2
KM12 = experiment: Cytotoxicity against human KM12 cells assessed as cell growth at 10^-5 M after 48 hrs by SRB assay; conditions: KM12, 48 h, read-out: Activity; how it was run: as §2
COLO 205 = experiment: Cytotoxicity against human COLO205 cells assessed as cell growth at 10^-5 M after 48 hrs by SRB assay; conditions: COLO 205, 48 h, read-out: Activity; how it was run: as §2
UO-31 = experiment: Cytotoxicity against human UO31 cells assessed as cell growth at 10^-5 M after 48 hrs by SRB assay; conditions: UO-31, 48 h, read-out: Activity
How it was run: (§3)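 NCI primary single-dose screen at 10^-5 M. Cells grown in RPMI 1640 with 5% FBS and 2 mM L-glutamine, given 24 h before drug addition, then 48 h exposure at 37 °C, 5% CO2. Cells TCA-fixed, stained with SRB, read at 515 nm. Reported as percent growth of treated cells relative to untreated controls.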

[1] = Cytotoxicity against human EKVX cells assessed as cell growth at 10^-5 M after 48 hrs by SRB assay; conditions: read-out: Activity; how it was run: as §2
LOX IMVI = experiment: Cytotoxicity against human LOXIMVI cells assessed as cell growth at 10^-5 M after 48 hrs by SRB assay; conditions: read-out: Activity; how it was run: as §2
SNB-75 = experiment: Cytotoxicity against human SNB75 cells assessed as cell growth at 10^-5 M after 48 hrs by SRB assay; conditions: SNB-75, 48 h, read-out: Activity; how it was run: as §1
HCT-15 = experiment: Cytotoxicity against human HCT15 cells assessed as cell growth at 10^-5 M after 48 hrs by SRB assay; conditions: HCT-15, 48 h, read-out: Activity; how it was run: as §2
NCI-H23 = experiment: Cytotoxicity against human NCI-H23 cells assessed as cell growth at 10^-5 M after 48 hrs by SRB assay; conditions: NCI-H23, 48 h, read-out: Activity; how it was run: as §1
Hs-578T = experiment: Cytotoxicity against human Hs578T cells assessed as cell growth at 10^-5 M after 48 hrs by SRB assay; conditions: read-out: Activity; how it was run: as §2
HT-29 = experiment: Cytotoxicity against human HT-29 cells assessed as cell growth at 10^-5 M after 48 hrs by SRB assay; conditions: HT-29, 48 h, read-out: Activity; how it was run: as §2
RPMI-8226 = experiment: Cytotoxicity against human RPMI8226 cells assessed as cell growth at 10^-5 M after 48 hrs by SRB assay; conditions: RPMI-8226, 48 h, read-out: Activity; how it was run: as §1
RXF 393 = experiment: Cytotoxicity against human RXF393 cells assessed as cell growth at 10^-5 M after 48 hrs by SRB assay; conditions: RXF 393, 48 h, read-out: Activity; how it was run: as §1
OVCAR-5 = experiment: Cytotoxicity against human OVCAR5 cells assessed as cell growth at 10^-5 M after 48 hrs by SRB assay; conditions: OVCAR-5, 48 h, read-out: Activity; how it was run: as §1
DU-145 = experiment: Cytotoxicity against human DU145 cells assessed as cell growth at 10^-5 M after 48 hrs by SRB assay; conditions: DU-145, 48 h, read-out: Activity; how it was run: as §2
UACC-257 = experiment: Cytotoxicity against human UACC257 cells assessed as cell growth at 10^-5 M after 48 hrs by SRB assay; conditions: UACC-257, 48 h, read-out: Activity; how it was run: as §3
TK-10 = experiment: Cytotoxicity against human TK10 cells assessed as cell growth at 10^-5 M after 48 hrs by SRB assay; conditions: TK-10, 48 h, read-out: Activity; how it was run: as §3
SK-MEL-5 = experiment: Cytotoxicity against human SK-MEL-5 cells assessed as cell growth at 10^-5 M after 48 hrs by SRB assay; conditions: SK-MEL-5, 48 h, read-out: Activity; how it was run: as §1
OVCAR-3 = experiment: Cytotoxicity against human OVCAR3 cells assessed as cell growth at 10^-5 M after 48 hrs by SRB assay; conditions: OVCAR-3, 48 h, read-out: Activity; how it was run: as §1

| SMILES | growth at 10 µM (OVCAR-8) [%] | growth at 10 µM (PC-3) [%] | growth at 10 µM (ACHN) [%] | growth at 10 µM (OVCAR-4) [%] | growth at 10 µM (A549) [%] | growth at 10 µM (NCI-H522) [%] | growth at 10 µM (SK-MEL-2) [%] | growth at 10 µM (HL-60(TB)) [%] | growth at 10 µM (BT-549) [%] | growth at 10 µM (KM12) [%] | growth at 10 µM (COLO 205) [%] | growth at 10 µM (UO-31) [%] | growth at 10 µM [1] [%] | growth at 10 µM (LOX IMVI) [%] | growth at 10 µM (SNB-75) [%] | growth at 10 µM (HCT-15) [%] | growth at 10 µM (NCI-H23) [%] | growth at 10 µM (Hs-578T) [%] | growth at 10 µM (HT-29) [%] | growth at 10 µM (RPMI-8226) [%] | also measured |
| --- | --- | --- | --- | --- | --- | --- | --- | --- | --- | --- | --- | --- | --- | --- | --- | --- | --- | --- | --- | --- | --- |
| CCOC(=O)/C(C#N)=C\Nc1ccc2ncnc(Nc3ccccc3Cl)c2c1 | 105 | 98.8 | 68.7 | 124 | 82.4 | 107 | 106 | 95.3 | 112 | 88.5 | 110 | 66.7 | 39 | 93 | 87.2 | 99 | 103 | 91 | 100 | 84.3 | growth at 10 µM (HOP-92): 70.4%; growth at 10 µM (RXF 393): 91.7%; growth at 10 µM (OVCAR-5): 90.1%; growth at 10 µM (DU-145): 62.1%; growth at 10 µM (UACC-257): 120%; growth at 10 µM (TK-10): 53%; growth at 10 µM (SK-MEL-5): 88.3%; growth at 10 µM (OVCAR-3): 95.3% |
| CCOC(=O)/C(C#N)=C\Nc1ccc2ncnc(Nc3ccc(Cl)cc3Cl)c2c1 | 87 | 59.3 | 62.9 | 95.1 | 72.1 | 95.8 | 110 | 108 | 89.6 | 79.1 | 108 | 42 | 41.7 | 87.5 | 91.3 | 92.7 | 99.5 | 75.5 | 79.4 | 79.5 | growth at 10 µM (HOP-92): 56.5%; growth at 10 µM (RXF 393): 77%; growth at 10 µM (OVCAR-5): 82.2%; growth at 10 µM (DU-145): 55.9%; growth at 10 µM (UACC-257): 97.2%; growth at 10 µM (TK-10): 44.2%; growth at 10 µM (SK-MEL-5): 78.3%; growth at 10 µM (OVCAR-3): 67.6% |
| CCOC(=O)/C(C#N)=C\Nc1ccc2ncnc(Nc3ccc(Cl)cc3)c2c1 | 83.3 | 60.6 | 51.2 | 89 | 66.1 | 79.8 | 105 | 76.2 | 76.1 | 74 | 102 | 43 | 20.6 | 87.5 | 86.3 | 84.9 | 92.5 | 89.3 | 86.3 | 62.9 | growth at 10 µM (RXF 393): 83.2%; growth at 10 µM (OVCAR-5): 92.8%; growth at 10 µM (DU-145): 49.2%; growth at 10 µM (UACC-257): 108%; growth at 10 µM (TK-10): 51.3%; growth at 10 µM (SK-MEL-5): 72%; growth at 10 µM (OVCAR-3): 50.2% |
